# T cell HTS: modulators of CD8 T cell-vesicle binding, primary screen, mouse 2C CD8+ T cells, flow cytometry | 2C CD8+ T cell-vesicle binding; hits give low values | response (vesicle binding), % at 7 µM | 330,000 tested, 0.068% active | AID 2052, 2009;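 active = response, share of CD8 T cells binding vesicles, and their 90th percentile fluorescence all below set limits, cut at about 80% in these data, passing the limit was not always enough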;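 note: values below 100% mean blocked vesicle binding to the CD8+ T cells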
#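 Read-out – percent CD8+ FL2 mean versus row control · System – murine 2C transgenic CD8+ T lymphocytes · Times – 1.5 h cell–vesicle binding at 37 °C, then 20 min icy labelling · Control set – naked vesicles low, QL9 vesicles with vehicle high · Detection – cytometric PE anti-B7-1 and Alexa647 anti-CD8 signals after 1% paraformaldehyde fixation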
# NR2E3 ag-1: inhibitors of NR2E3-RetCOR corepressor binding, primary screen, NR2E3 agonist project, biochemical, TR-FRET, GST-NR2E3, biotin-RetCOR. Photoreceptor-specific nuclear receptor (Homo sapiens), Q9Y5X4. 1536-well. inhibition of corepressor binding, % at 4.78 µM. 320,000 tested, 0.12% active. AID 2300, 2010;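 active = percent inhibition above the cutoff of mean plus 3 SD of all tested compounds, set per screening campaign, cut at about 20% in these data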;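 note: 0% = DMSO wells and 100% = biotin wells as full block of FRET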
# Target sequence (Q9Y5X4 whole entry, looked up): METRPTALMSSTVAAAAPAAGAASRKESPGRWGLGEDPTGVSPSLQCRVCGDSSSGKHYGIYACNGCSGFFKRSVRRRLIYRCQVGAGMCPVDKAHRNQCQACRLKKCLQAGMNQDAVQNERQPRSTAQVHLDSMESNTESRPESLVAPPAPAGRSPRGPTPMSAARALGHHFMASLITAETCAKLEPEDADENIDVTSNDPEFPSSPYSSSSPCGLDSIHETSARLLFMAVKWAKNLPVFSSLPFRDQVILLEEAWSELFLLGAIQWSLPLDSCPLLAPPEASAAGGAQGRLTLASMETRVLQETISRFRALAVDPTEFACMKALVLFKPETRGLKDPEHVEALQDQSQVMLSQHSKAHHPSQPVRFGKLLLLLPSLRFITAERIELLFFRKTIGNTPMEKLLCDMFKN
#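 Test system: GST-NR2E3 and biotin-RetCOR proteins | Quantity: 1.35 nM GST-tagged NR2E3 final | Medium: Tris pH 7.5 | Also added: 7 nM biotin-RetCOR | Dosing: Compound at 4.8 µM, single dose | Timing: 5 h at 4 °C | Detection: Time-resolved FRET | Read-out basis: Percent inhibition | Benchmarks: Biotin wells as high control, 0.6% DMSO wells as low control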
# FXN GAA850 act: FXN promoter activators, primary screen, cell-based, luciferase luminescence, HEK293 lucGAA850; HEK293 lucGAA850 FXN promoter luciferase reporter, 24 h; percent of 10 µM SAHA response; activation, % at 6 µM; 360,000 tested, 0.56% active; AID 540364, 2011;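 active = activation above the average of all compounds screened plus 3 SD, cutoff fixed separately per campaign, cut at about 7.5% in these data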;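 note: 0% = DMSO wells and 100% = 10 µM SAHA wells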
# NR2E3 ag-2: NR2E3 agonists in two-hybrid cells, primary screen, cell-based, luminescence, CHO-S, Gal4-NCOR/VP16-NR2E3; Photoreceptor-specific nuclear receptor (Homo sapiens), Q9Y5X4; luciferase; inhibition of corepressor binding, % at 3.98 µM; 360,000 tested, 0.35% active;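 active = inhibition above the mean of all tested compounds plus 3 SD, cut at about 70% in these data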;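 note: 0% = DMSO with NR2E3 transfected cells and 100% = cells lacking NR2E3 construct; higher means lower luciferase signal from less NR2E3 corepressor binding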
# Myeloid diff 2: induction of myeloid progenitor differentiation, primary screen, cell-based, flow cytometry, MLPCN library; ER-HoxA9 myeloid progenitors, lysozyme-GFP differentiation; calls only at 10 µM; 360,000 tested, 1% active;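 active = normalized GFP-positive differentiation at or above the plate's own cutoff, the solvent-only control mean plus 3 SD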;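 note: cells exposed to compound for four days before flow analysis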
# Myeloid diff CP1: inducers of myeloid progenitor differentiation, confirmation, cell-based, GFP/Mac1 flow cytometry, cherry pick 01; AID 651706, 2012; shares compounds with Myeloid diff 2; calls only; 2,300 tested, 2% active; ER-HoxA9 myeloid progenitors, GFP/Mac1 double-positive flow;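 active = share of green or green-and-red cells above 9 and 9% in run 1 or 4 and 3% in run 2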
# GFP autofluor: counter-screen for myeloid differentiation promoters: compound fluorescence | shares compounds with Myeloid diff 2 | ER-HoxA9 myeloid progenitors, no estrogen, GFP autofluorescence flow cytometry; vehicle wells 0%, positive control 100% | 2,300 tested, 7.4% active | fluorescence response, % (test concentration not listed) | AID 651707;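 active = over 5% cells positive for green fluorescent reporter, or over 2% positive for both it and APC stain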;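 note: range taken on the double positive population between DMSO and positive control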
# * hit, by the source's call; i = inactive; . = no result shown; + = active, no number. Only some compounds are listed: those with a hit (about 2% of all), similar ones and a draw of the others.
SMILES,T cell HTS,NR2E3 ag-1,FXN GAA850 act,NR2E3 ag-2,Myeloid diff 2,Myeloid diff CP1,GFP autofluor
CCc1ccccc1NNC(=O)c1cc(C)on1,912,0,1,17,i,.,.
CCN(CC)C(=O)C1=C(C)N(Cc2ccc(OC)cc2)C(=O)C(CC(=O)NC(c2ccccc2)c2ccccc2)C1 (configuration not stated),.,.,-2,-30,i,.,.
CCC(C)N(C(=O)Cn1nnc2ccccc21)C(C(=O)NCc1ccco1)c1cccc(OC)c1 (configuration not stated),224,0,-3,-30,i,i,0
CCOC(=O)c1cnn(-c2cc(C)c3ccccc3n2)c1N,109,-2,2,-32,+,i,1
CCN1/C(=C/C=C/C=C/c2sc3ccccc3[n+]2CC)Sc2ccccc21,852,-123,.,.,.,.,.
COc1cccc(C(=O)Nc2ccc3c(c2)OC[C@H](C)N(CCc2ccccc2)C[C@@H](C)[C@@H](OC)CN(C)C3=O)c1,.,.,.,.,i,.,.
O=C(COc1ccc2ccc(=O)oc2c1)NC1CCN(Cc2ccccc2)CC1,202,1,0,2,i,.,.
Cc1ccc(S(=O)(=O)Nc2ccc3ccccc3c2[N+](=O)[O-])cc1,.,.,4,47,i,.,.
O=C(Cc1cccc(NC(=O)C2CCN(C(=O)C3CCC3)CC2)c1)Nc1cccc(C(=O)N2CCCC2)c1,427,0,0,18,i,i,0
CCN(CC)CCNC(=O)c1ccc(NC(=O)/C=C/c2ccc3ccccc3n2)cc1,551,.,-1,-35,+,i,0
CC(C(=O)N1CCc2ccccc2C1)N1C(=O)c2ccccc2C1=O (configuration not stated),296,1,-1,0,+,i,0
COC(=O)c1cc(Br)c(N)cc1OC,563,2,2,13,i,.,.
Cn1cc(CN(CCCN2CCOCC2)C(=S)Nc2cccc(Cl)c2)c2ccccc21,261,-1,-6,24,+,i,0
CN(CC(=O)Nc1ccccc1Cl)C(=O)CSc1nc2ccccc2s1,312,-5,3,-1,i,.,.
CCOc1ccc(C(=O)NCC(=O)OCc2c(F)cccc2Cl)cc1OCC,137,-2,1,-2,i,i,0
COc1ccc(C(=O)C[n+]2ccc3c(c2)nnn3-c2ccccc2)cc1,100,2,1,-18,+,i,0
Cc1ccc(C(=O)CCC(=O)OCC(=O)Nc2ccccc2SCC#N)cc1,i,3,1,-6,+,i,89*
CCOc1ccc(NC(=O)COC(=O)Cn2nc(C)c([N+](=O)[O-])c2C)cc1OCC,158,.,1,-35,+,i,0
c1ccc(Cn2nnc3c(N4CCCC4)ncnc32)cc1,227,1,3,13,+,i,0
C=CCN(c1ccccc1OC)S(=O)(=O)c1ccc(Cl)c(C(=O)NCc2ccco2)c1,.,.,-4,-33,+,i,0
CCC(C)(C)n1nnnc1C(c1cc2cccc(C)c2[nH]c1=O)N1CCCC1 (configuration not stated),138,1,3,-19,i,.,.
COc1ccc(-n2c(SCC(N)=O)nnc2-c2ccc(NS(=O)(=O)c3ccc(C)cc3)cc2)cc1,405,4,0,13,+,i,0
CCN(CC)C(=O)C1=C(C)N(CCCN2CCCC2=O)C(=O)C(CC(=O)NCc2ccco2)C1 (configuration not stated),.,.,-1,1,i,i,0
Cc1ccc(C)c(NC(=S)c2ccc3ccccc3n2)c1,319,-2,5,-89,i,.,.
